Test results published in ChEMBL document CHEMBL1833841, “Synthesis and biological evaluation of a novel class of isatin analogs as dual inhibitors of tubulin polymerization and Akt pathway” (Bioorg Med Chem, 2011).
Counter-ions that a name gives are not always drawn. Calls of active or inactive are those of the source. No cut-off for these calls is given here.

How the values were obtained:
[1] = system: HT-29; assay: Cytotoxicity against human HT-29 cells after 48 hrs by MTS assay; type: functional, cell-based; conditions: HT-29, 48 h
Procedure, shortened: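 HT29 cells maintained in RPMI with 10% FBS. 5×10^3 cells/well were left to adhere 24 h, then exposed 48 h to compound (DMSO stock diluted in DMEM, 0.5–50 µM). MTS absorbance at 490 nm normalized to control. IC50 from sigmoidal variable-slope fit. Triplicates, at least two independent experiments.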

[2] = system: UACC-903; assay: Cytotoxicity against human UACC903 cells after 48 hrs by MTS assay; type: functional, cell-based; conditions: UACC-903, 48 h
Procedure, shortened: (§1)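 A549, MCF-7 and UACC903 cells grown in DMEM with 10% FBS at 37°C, 5% CO2. 5×10^3 cells/well were left to adhere 24 h, then treated 48 h with compound (DMSO stock diluted in DMEM, 0.5–50 µM). MTS read at 490 nm and normalized to control. Dose-response fitted as sigmoidal, variable slope. Triplicates from at least two independent experiments.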

[3] = system: A549; assay: Cytotoxicity against human A549 cells after 48 hrs by MTS assay; type: functional, cell-based; conditions: A549, 48 h; procedure, shortened: as §1
[4] = system: MCF7; assay: Cytotoxicity against human MCF7 cells after 48 hrs by MTS assay; type: functional, cell-based; conditions: MCF7, 48 h; procedure, shortened: as §1
[5] = system: HT-29; assay: Induction of apoptosis in human HT-29 cells assessed as late apoptosis or necrotic cells at 5 uM after 24 hrs by PE annexin V and 7-Aminoactinomycin D staining-based flow cytometry (reference value: 4.1%); type: functional
Procedure, shortened: (§2)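 HT29 cells were treated with 1.25–5.0 µM compound or DMSO for 24 h at 37°C, harvested by low-speed centrifugation and washed twice in cold PBS. They were resuspended in binding buffer at 1×10^6 cells/ml, stained with PE annexin V and 7-AAD for 15 min at RT in the dark, and quantified by flow cytometry.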

[6] = system: HT-29; assay: Induction of apoptosis in human HT-29 cells assessed as early apoptotic cells at 2.5 uM after 24 hrs by PE annexin V and 7-Aminoactinomycin D staining-based flow cytometry (reference value: 1.37%); type: functional; procedure, shortened: as §2
[7] = system: HT-29; assay: Induction of apoptosis in human HT-29 cells assessed as viable cells at 1.25 uM after 24 hrs by PE annexin V and 7-Aminoactinomycin D staining-based flow cytometry (reference value: 93.2%); type: functional; conditions: HT-29, 24 h, read-out: Activity; procedure, shortened: as §2
[8] = system: HT-29; assay: Induction of apoptosis in human HT-29 cells at 2.5 uM after 24 hrs by PE annexin V and 7-Aminoactinomycin D staining-based flow cytometry; type: functional
Procedure, shortened: (§3)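 HT29 cells (RPMI, 10% FBS) treated with 1.25, 2.5 or 5 μM, or DMSO control, for 24 h at 37 °C. Cells then harvested, washed twice in cold PBS and resuspended at 1×10^6 cells/ml in binding buffer. Stained with PE annexin V and 7-AAD for 15 min at RT in the dark, then analysed by flow cytometry. 7-AAD-positive cells counted as dead.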

[9] = system: HT-29; assay: Induction of apoptosis in human HT-29 cells assessed as increase in caspase 3/7 activation after 24 hrs by fluorescence spectrophotometry; type: functional, cell-based
Procedure, shortened: (§4)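 HT29 cells seeded at 1×10^4/well and grown 24 h, then treated 24 h with 1.25–5 µM compound or DMSO. Equal volume of Apo-ONE caspase-3/7 reagent added, shaken 30 s, incubated 2 h at RT. Cleaved-substrate fluorescence read at ex 498/em 521 nm, expressed relative to DMSO cells. Means ± SD, triplicate, one representative experiment.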

[10] = system: HT-29; assay: Induction of apoptosis in human HT-29 cells assessed as early apoptotic cells at 5 uM after 24 hrs by PE annexin V and 7-Aminoactinomycin D staining-based flow cytometry (reference value: 1.37%); type: functional; procedure, shortened: as §2
[11] = system: HT-29; assay: Induction of apoptosis in human HT-29 cells assessed as dead cells at 5 uM after 24 hrs by PE annexin V and 7-Aminoactinomycin D staining-based flow cytometry (reference value: 1.33%); type: functional; procedure, shortened: as §3
[12] = system: HT-29; assay: Induction of apoptosis in human HT-29 cells at 1.25 uM after 24 hrs by PE annexin V and 7-Aminoactinomycin D staining-based flow cytometry; type: functional; procedure, shortened: as §3
[13] = system: HT-29; assay: Induction of apoptosis in human HT-29 cells assessed as viable cells at 2.5 uM after 24 hrs by PE annexin V and 7-Aminoactinomycin D staining-based flow cytometry (reference value: 93.2%); type: functional; conditions: HT-29, 24 h, read-out: Activity; procedure, shortened: as §2
[14] = system: HT-29; assay: Induction of apoptosis in human HT-29 cells assessed as early apoptotic cells at 1.25 uM after 24 hrs by PE annexin V and 7-Aminoactinomycin D staining-based flow cytometry (reference value: 1.37%); type: functional; procedure, shortened: as §2
[15] = system: HT-29; assay: Induction of apoptosis in human HT-29 cells assessed as dead cells at 2.5 uM after 24 hrs by PE annexin V and 7-Aminoactinomycin D staining-based flow cytometry (reference value: 1.33%); type: functional; procedure, shortened: as §3
[16] = system: HT-29; assay: Induction of apoptosis in human HT-29 cells assessed as increase in caspase 3/7 activation after 24 hrs by fluorescence spectrophotometry relative to control; type: functional; design: concentration or dose not given beside the values; procedure, shortened: as §4
[17] = system: HT-29; assay: Induction of apoptosis in human HT-29 cells after 24 hrs by PE annexin V and 7-Aminoactinomycin D staining-based flow cytometry; type: functional, cell-based; procedure, shortened: as §2
[18] = system: HT-29; assay: Induction of apoptosis in human HT-29 cells at 5 uM after 24 hrs by PE annexin V and 7-Aminoactinomycin D staining-based flow cytometry (reference value: 6.8%); type: functional; procedure, shortened: as §3
[19] = organism: Bos taurus; assay: Inhibition of bovine brain tubulin polymerization at 10 uM after 1 hrs by fluorescence assay
Procedure, shortened: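 Compound at 10 µM final, DMSO as control. Fluorescence (ex 360, em 440 nm) read every 10 s for 1 h at 37°C, duplicate wells.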

[20] = system: HT-29; assay: Induction of apoptosis in human HT-29 cells assessed as late apoptosis or necrotic cells at 1.25 uM after 24 hrs by PE annexin V and 7-Aminoactinomycin D staining-based flow cytometry (reference value: 4.1%); type: functional; procedure, shortened: as §2
[21] = system: HT-29; assay: Induction of apoptosis in human HT-29 cells assessed as dead cells at 1.25 uM after 24 hrs by PE annexin V and 7-Aminoactinomycin D staining-based flow cytometry (reference value: 1.33%); type: functional; procedure, shortened: as §3
[22] = system: HT-29; assay: Induction of apoptosis in human HT-29 cells assessed as late apoptosis or necrotic cells at 2.5 uM after 24 hrs by PE annexin V and 7-Aminoactinomycin D staining-based flow cytometry (reference value: 4.1%); type: functional; procedure, shortened: as §2
[23] = system: HT-29; assay: Induction of apoptosis in human HT-29 cells assessed as viable cells at 5 uM after 24 hrs by PE annexin V and 7-Aminoactinomycin D staining-based flow cytometry (reference value: 93.2%); type: functional; conditions: HT-29, 24 h, read-out: Activity; procedure, shortened: as §2
[24] = system: HT-29; assay: Inhibition of AKT expression in human HT-29 cells assessed as total AKT level at 1 uM after 24 hrs by Western blotting; type: functional, cell-based
Procedure, shortened: (§5)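 HT29 cells treated 24 h with 1 or 2 µM compound or no drug. Lysed in HEPES/NaCl/EDTA/NP40 buffer with phosphatase and protease inhibitors. Protein equalized by Bradford, run on 10% gels, semi-dry transfer to nitrocellulose, blocked in 5% milk. Pan-Akt or phospho-Akt rabbit polyclonal primaries overnight at 4°C, HRP secondaries, chemiluminescence. β-actin loading control.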

[25] = molecular target: RAC-alpha serine/threonine-protein kinase (Homo sapiens) (UniProt P31749); assay: Inhibition of AKT phosphorylation in human HT-29 cells assessed as p-AKT level at 1 uM after 24 hrs by Western blotting; type: cell-based; procedure, shortened: as §5
[26] = system: HT-29; assay: Inhibition of AKT expression in human HT-29 cells assessed as total AKT level at 2 uM after 24 hrs by Western blotting; type: functional, cell-based; procedure, shortened: as §5

RAC-alpha serine/threonine-protein kinase (Homo sapiens), sequence (P31749 whole entry): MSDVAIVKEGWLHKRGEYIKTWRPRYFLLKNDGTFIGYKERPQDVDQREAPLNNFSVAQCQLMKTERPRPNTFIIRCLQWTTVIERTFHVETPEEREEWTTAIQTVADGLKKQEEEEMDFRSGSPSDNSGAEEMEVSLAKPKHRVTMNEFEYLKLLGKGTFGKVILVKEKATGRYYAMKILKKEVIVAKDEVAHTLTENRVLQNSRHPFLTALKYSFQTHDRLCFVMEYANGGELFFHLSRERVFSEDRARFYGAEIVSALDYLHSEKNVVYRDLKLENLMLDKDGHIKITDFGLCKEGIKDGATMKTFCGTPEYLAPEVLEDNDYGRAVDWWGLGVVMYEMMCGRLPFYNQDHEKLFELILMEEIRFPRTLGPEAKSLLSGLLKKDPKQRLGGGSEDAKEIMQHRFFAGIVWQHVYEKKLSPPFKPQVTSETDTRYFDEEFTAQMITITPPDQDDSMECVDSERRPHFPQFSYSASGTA

Compound: N#C[Se]CCCCN1C(=O)C(=O)c2cc(Br)cc(Br)c21
- IC50 [1]: 2.39 µM
- IC50 [2]: 9.03 µM
- IC50 [3]: 3.15 µM
- IC50 [4]: 1.53 µM

Compound: O=C1C(=O)N(CCCCCl)c2c(Br)cc(Br)cc21
- IC50 [1]: 2.51 µM
- IC50 [2]: 3.74 µM
- IC50 [3]: 3.81 µM
- IC50 [4]: 14.9 µM

Compound: N#CSCCCN1C(=O)C(=O)c2cc(Br)cc(Br)c21
- IC50 [1]: 3.24 µM
- IC50 [2]: 2.89 µM
- IC50 [3]: 3.53 µM
- IC50 [4]: 9.78 µM

Compound: N#C[Se]CCCN1C(=O)C(=O)c2cc(Br)cc(Br)c21
- Activity [5]: 5.79%
- Activity [6]: 2.25%
- viability at 1.25 µM [7]: 92.1%
- Activity [8]: 10.44%
- Activity [9]: Dose-dependent effect
- Activity [10]: 48.6%
- Activity [11]: 1.89%
- Activity [12]: 7.92%
- viability at 2.5 µM [13]: 89.6%
- Activity [14]: 1.94%
- IC50 [1]: 3.18 µM
- Activity [15]: 1.92%
- fold change (FC) [16]: 16
- Activity [17]: Dose-dependent effect
- Activity [18]: 56.28%
- inhibition [19]: 63%
- Activity [20]: 4.45%
- IC50 [2]: 21.6 µM
- Activity [21]: 1.53%
- IC50 [3]: 3.46 µM
- Activity [22]: 6.27%
- IC50 [4]: 1.65 µM
- viability at 5 µM [23]: 43.8%

Compound: N#C[Se]Cc1ccc(CN2C(=O)C(=O)c3cc(Br)cc(Br)c32)cc1
- IC50 [1]: 2.59 µM
- IC50 [2]: 12.1 µM
- IC50 [3]: 2.41 µM
- IC50 [4]: 1.45 µM

Compound: N#CSCCCCN1C(=O)C(=O)c2cc(Br)cc(Br)c21
- IC50 [1]: 2.42 µM
- IC50 [2]: 2.06 µM
- IC50 [3]: 5.53 µM
- IC50 [4]: 22.1 µM

Compound: CC[C@]1(O)C[C@@H]2CN(CCc3c([nH]c4ccccc34)[C@@](C(=O)OC)(c3cc4c(cc3OC)N(C)[C@H]3[C@@](O)(C(=O)OC)[C@H](OC(C)=O)[C@]5(CC)C=CCN6CC[C@]43[C@@H]65)C2)C1 [VINBLASTINE SULFATE]
- IC50 [1]: 0.55 µM
- inhibition [19]: 66%
- IC50 [2]: 1.65 µM

Compound: O=C1C(=O)N(CCCCl)c2c(Br)cc(Br)cc21
- IC50 [1]: 2.57 µM
- IC50 [2]: 8.57 µM
- IC50 [3]: 5.27 µM
- IC50 [4]: 21.5 µM

Compound: O=C1C(=O)N(Cc2ccc(CBr)cc2)c2c(Br)cc(Br)cc21
- IC50 [1]: 5.1 µM
- IC50 [2]: 2.64 µM
- IC50 [3]: 7.86 µM
- IC50 [4]: 27.7 µM

Compound: CC(=O)O[C@H]1C(=O)[C@@]2(C)[C@H]([C@H](OC(=O)c3ccccc3)[C@]3(O)C[C@H](OC(=O)[C@H](O)[C@@H](NC(=O)c4ccccc4)c4ccccc4)C(C)=C1C3(C)C)[C@]1(OC(C)=O)CO[C@@H]1C[C@@H]2O
- inhibition [19]: inactive

Compound: O=C1C(=O)N(Cc2ccc(CN=C=S)cc2)c2c(Br)cc(Br)cc21
- Activity [5]: 47.5%
- Activity [6]: 6.78%
- viability at 1.25 µM [7]: 83.6%
- Activity [8]: 36.64%
- Activity [9]: Dose-dependent effect
- Activity [10]: 2.93%
- Activity [11]: 10.8%
- Activity [12]: 16.38%
- viability at 2.5 µM [13]: 63.4%
- Activity [14]: 3.5%
- inhibition [24]: Active
- IC50 [1]: 1.09 µM
- inhibition [25]: inactive
- Activity [15]: 6.56%
- fold change (FC) [16]: 16
- Activity [17]: Dose-dependent effect
- Activity [18]: 61.23%
- inhibition [19]: 77%
- Activity [20]: 8.59%
- inhibition [26]: Active
- IC50 [2]: 3.11 µM
- Activity [21]: 4.29%
- IC50 [3]: 3.82 µM
- Activity [22]: 23.3%
- IC50 [4]: 12 µM
- viability at 5 µM [23]: 38.8%
